Reference: ChEMBL document CHEMBL3352511, “Pyrrole-3-carboxamides as potent and selective JAK2 inhibitors” (Bioorg Med Chem, 2014)
Converted amounts (≈) assume the structure as drawn.

What was measured:
[1] = molecular target: Tyrosine-protein kinase JAK2 (Homo sapiens, UniProt O60674)
[2] = Antiproliferative activity against human DERL7 cells after 72 hrs by Cell Titer-Glo assay; type: functional, cell-based; conditions: DERL7, 72 h
[3] = system: A2780; experiment: Antiproliferative activity against human A2780 cells after 72 hrs by Cell Titer-Glo assay; type: functional, cell-based; conditions: A2780, 72 h
[4] = molecular target: Tyrosine-protein kinase JAK2 (Homo sapiens, UniProt O60674, V617F)
[5] = Solubility of the compound in buffer at pH7; type: physicochemical; conditions: pH 7
[6] = Cmax in Balb nu/nu mouse at 10 mg/kg, iv; type: ADME, organism-based; design: dose 10 mg/kg, route intravenous; conditions: in vivo
Procedure, shortened: (§1)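 Overnight-fasted male Nu/Nu mice, single intravenous dose in 10% Tween 80 in 5% dextrose, three mice. Saphenous vein blood taken at predose, 0.083, 0.5, 1, 6 and 24 h. Plasma obtained by centrifugation at 10,000g, 3 min, 4 °C, stored at -80 °C, then analysed by LC/MS/MS.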

[7] = (§2) AUC(infinity) in Balb nu/nu mouse at 10 mg/kg, iv; type: ADME, organism-based, Plasma; design: dose 10 mg/kg, route intravenous, time infinity; conditions: Balb nu/nu, plasma
Procedure, shortened: as §1

[8] = Clearance in Balb nu/nu mouse at 10 mg/kg, iv; type: ADME, organism-based; design: dose 10 mg/kg, route intravenous; conditions: in vivo
Procedure, shortened: as §1

[9] = Volume of distribution at steady state in Balb nu/nu mouse at 10 mg/kg, iv; type: ADME, organism-based; design: dose 10 mg/kg, route intravenous; conditions: in vivo, read-out: Vdss
Procedure, shortened: as §1

[10] = Half life in Balb nu/nu mouse at 10 mg/kg, iv; type: ADME, organism-based; design: dose 10 mg/kg, route intravenous; conditions: in vivo
Procedure, shortened: as §1

[11] = Cmax in Balb nu/nu mouse at 10 mg/kg, po; type: ADME, organism-based; design: dose 10 mg/kg, route oral; conditions: in vivo
Procedure, shortened: (§3)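 Overnight-fasted male Nu/Nu mice, single oral dose in 0.5% methocel, three mice. Saphenous vein blood taken at predose, 0.083, 0.5, 1, 6 and 24 h. Plasma obtained by centrifugation at 10,000g, 3 min, 4 °C, stored at -80 °C, then analysed by LC/MS/MS.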

[12] = AUC(infinity) in Balb nu/nu mouse at 10 mg/kg, po; type: ADME, organism-based; design: time infinity, dose 10 mg/kg, route oral; conditions: plasma
Procedure, shortened: as §3

[13] = Half life in Balb nu/nu mouse at 10 mg/kg, po; type: ADME, organism-based; design: dose 10 mg/kg, route oral; conditions: in vivo
Procedure, shortened: as §3

[14] = Oral bioavailability in Balb nu/nu mouse at 10 mg/kg; type: ADME, organism-based; conditions: in vivo
Procedure, shortened: as §3

[15] = system: Mus musculus; experiment: as §2; type: ADME, organism-based, Plasma; design: dose 10 mg/kg, route intravenous, time infinity; conditions: in vivo
Procedure, shortened: as §1

Chain of Tyrosine-protein kinase JAK2 (Homo sapiens, UniProt O60674) (O60674 whole entry): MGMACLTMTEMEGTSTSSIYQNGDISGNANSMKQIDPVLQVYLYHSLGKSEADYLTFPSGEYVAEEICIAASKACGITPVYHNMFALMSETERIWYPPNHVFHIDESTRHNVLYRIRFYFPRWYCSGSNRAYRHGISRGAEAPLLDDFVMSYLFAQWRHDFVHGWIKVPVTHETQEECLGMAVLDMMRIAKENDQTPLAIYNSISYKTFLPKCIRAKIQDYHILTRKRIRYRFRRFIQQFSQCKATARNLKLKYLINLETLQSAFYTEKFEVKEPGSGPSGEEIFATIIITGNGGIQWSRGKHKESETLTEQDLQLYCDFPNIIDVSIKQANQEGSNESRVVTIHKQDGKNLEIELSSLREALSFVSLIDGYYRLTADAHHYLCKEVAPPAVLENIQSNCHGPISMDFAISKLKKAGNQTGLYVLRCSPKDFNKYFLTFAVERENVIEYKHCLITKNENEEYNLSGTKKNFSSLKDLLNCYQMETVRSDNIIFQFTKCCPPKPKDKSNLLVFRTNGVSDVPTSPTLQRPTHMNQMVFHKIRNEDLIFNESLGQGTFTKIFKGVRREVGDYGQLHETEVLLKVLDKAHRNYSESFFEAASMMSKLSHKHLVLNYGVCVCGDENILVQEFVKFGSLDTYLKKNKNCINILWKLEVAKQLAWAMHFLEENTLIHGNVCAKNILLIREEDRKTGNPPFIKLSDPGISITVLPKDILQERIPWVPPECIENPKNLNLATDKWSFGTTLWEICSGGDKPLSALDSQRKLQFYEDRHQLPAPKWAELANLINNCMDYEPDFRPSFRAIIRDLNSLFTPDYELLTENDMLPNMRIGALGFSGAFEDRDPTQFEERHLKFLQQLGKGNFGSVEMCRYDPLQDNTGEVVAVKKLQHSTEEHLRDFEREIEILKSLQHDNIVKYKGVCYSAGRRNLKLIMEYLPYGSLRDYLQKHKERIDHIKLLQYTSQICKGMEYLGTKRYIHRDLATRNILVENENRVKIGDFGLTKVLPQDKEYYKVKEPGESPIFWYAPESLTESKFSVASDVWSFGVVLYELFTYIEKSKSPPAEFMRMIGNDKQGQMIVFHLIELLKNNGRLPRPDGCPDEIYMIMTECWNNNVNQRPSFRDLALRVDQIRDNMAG
Chain of Tyrosine-protein kinase JAK2 (Homo sapiens, UniProt O60674, V617F) (O60674 whole entry V617F): as the sequence (O60674 whole entry) above, with V617F counted along it

IC50 [1] [nM] | IC50 [4] [nM] | SMILES | also measured
308 |  | COc1ccc(Cl)cc1-c1[nH]c(-c2ccnc(N)n2)cc1C(N)=O | 
35 | 480 | CNC(=O)c1cc(-c2ccnc(N)n2)[nH]c1-c1cc(Cl)ccc1C | IC50 [2]: 2070 nM; IC50 [3]: 980 nM
247 |  | Cc1ccc(Cl)cc1-c1[nH]c(-c2ccnc(N)n2)cc1C(=O)Nc1ccccc1 | 
 | 700 | NC(=O)c1cc(-c2ccnc(N)n2)[nH]c1-c1cc(Cl)ccc1Cl | IC50 [2]: 1660 nM; IC50 [3]: 2460 nM
3060 |  | Cc1ccc(Cl)cc1-c1[nH]c(-c2ccnc(N)n2)cc1C(=O)N(C)C | 
57 |  | Cc1ccc(Cl)cc1-c1[nH]c(-c2ccnc(N)n2)cc1C(=O)NCCO | 
384 |  | Cc1ccc(Cl)cc1-c1[nH]c(-c2ccnc(N)n2)cc1C(=O)NCC(C)C | 
154 |  | Cc1ccc(Cl)cc1-c1[nH]c(-c2ccnc(N)n2)cc1C(=O)NCc1ccccc1 | 
150 |  | CC(C)c1ccc(Cl)cc1-c1[nH]c(-c2ccnc(N)n2)cc1C(N)=O | 
109 |  | CCNC(=O)c1cc(-c2ccnc(N)n2)[nH]c1-c1cc(Cl)ccc1C | 
44 | > 3000 | CNCCNC(=O)c1cc(-c2ccnc(N)n2)[nH]c1-c1cc(Cl)ccc1C | 
114 |  | Cc1ccc(Cl)cc1-c1[nH]c(-c2ccnc(N)n2)cc1C(=O)NCCF | 
46 | > 3000 | Cc1ccc(Cl)cc1-c1[nH]c(-c2ccnc(N)n2)cc1C(=O)NC1CCN(C)CC1 | 

Second part, the compound before the results:

SMILES | IC50 [1] [nM] | IC50 [4] [nM] | also measured
COc1ccc(CNc2nccc(-c3cc(C(N)=O)c(-c4cc(Cl)ccc4C)[nH]3)n2)cc1 | 394 |  | 
Cc1ccc(Cl)cc1-c1c(C(N)=O)cc(-c2ccnc(Nc3ccc(N4CCN(C)CC4)cc3)n2)n1C | 22 | 250 | 
CCc1ccc(C(F)(F)F)cc1-c1[nH]c(-c2ccnc(N)n2)cc1C(N)=O |  | 320 | IC50 [2]: 1470 nM; IC50 [3]: 2210 nM; solubility [5]: 182 µM (≈ 68.3 µg/mL); Cmax [6]: 38.9 µM; AUC(0-inf) [7]: 20.7 µM·h; clearance [8]: 21.6 mL/min/kg; Vd [9]: 0.6 L/kg; half-life [10]: 60 min; Cmax [11]: 4.4 µM; AUC(0-inf) [12]: 4.6 µM·h; half-life [13]: 108 min; bioavailability [14]: 24%
Cc1ccc(C(F)(F)F)cc1-c1[nH]c(-c2ccnc(N)n2)cc1C(N)=O | 10 | 760 | IC50 [2]: 640 nM; IC50 [3]: 440 nM
CCc1ccc(Cl)cc1-c1[nH]c(-c2ccnc(N)n2)cc1C(N)=O |  |  | IC50 [2]: 880 nM; IC50 [3]: 2000 nM; solubility [5]: 200 µM (≈ 68.4 µg/mL); Cmax [6]: 4.5 µM; AUC [15]: 2 µM·h; Vd [9]: 1.8 L/kg; half-life [10]: 12 min; Cmax [11]: 0.6 µM; AUC(0-inf) [12]: 0.7 µM·h; half-life [13]: 48 min; bioavailability [14]: 17%
NC(=O)c1cc(-c2ccnc(N)n2)[nH]c1-c1cc(OC(F)(F)F)ccc1Cl | 24 | 1100 | 
NC(=O)c1cc(-c2ccnc(N)n2)[nH]c1-c1cc(C(F)(F)F)ccc1C(F)(F)F | 21 | 3070 | 
Cc1ccc(Cl)cc1-c1[nH]c(-c2ccnc(Nc3ccc(N4CCN(C)CC4)cc3)n2)cc1C(N)=O | 59 |  | 
NC(=O)c1cc(-c2ccnc(N)n2)[nH]c1-c1ccccc1 | 3200 |  | 
Cc1ccc(Cl)cc1-c1c(C(N)=O)cc(-c2ccnc(N)n2)n1C | 66 |  | 
NC(=O)c1cc(-c2ccnc(N)n2)[nH]c1-c1ccccc1Cl | 615 |  | 
Cc1ccc(Cl)cc1-c1[nH]c(-c2ccnc(N)n2)cc1C(N)=O |  |  | IC50 [2]: 740 nM; IC50 [3]: 380 nM
Cc1ccccc1-c1[nH]c(-c2ccnc(N)n2)cc1C(N)=O | 695 |  | 
NC(=O)c1cc(-c2ccnc(N)n2)[nH]c1-c1cccc(Cl)c1 | 617 |  | 
NC(=O)c1cc(-c2ccnc(N)n2)[nH]c1-c1cc(Cl)ccc1C(F)(F)F | 53 |  | 
Cc1ccc(Cl)cc1-c1[nH]c(-c2ccncn2)cc1C(N)=O | 1240 |  | 
